Assay results from paper PMC7262549 (Biochemistry and Biophysics Reports, 2020).
Where two headings read alike, the source gives them in different places.

Columns and labels:
Conditions in all cases: 4 mM MgSO4
Sfla (wt) [1] = system: Sfla (wt)
Sfla (wt) [2] = experiment: luminometry, peak light intensity, Michaelis-Menten fit; format: biochemical, Stenocladius flavipennis
Dkum (wt) [3] = system: Dkum (wt)
Dkum (wt) [4] = experiment: luminometry, peak light intensity, Michaelis-Menten fit; format: biochemical, Drilaster kumejimensis
Pmat (wt) [5] = experiment: as above; format: biochemical, Pyrocoelia matsumurai kumejimensis
Psag (wt) [6] = experiment: as above; format: biochemical, Pristolycus sagulatus
Pmat (wt) [7] = system: Pmat (wt)
MALuci2 (wt) = experiment: luminometry, peak light intensity, Michaelis-Menten fit; format: biochemical, Luciola sp.
Outline: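 Wild-type luciferase coding sequence from lantern cDNA, expressed from pRSET-B in E. coli JM109(DE3) and Ni-NTA purified. Luciferin Km: 50 μg/mL partially purified enzyme, luciferin 0.6–640 μM. ATP Km: 50 μg/mL purified enzyme, ATP 5–1920 μM. Light emission recorded 10 s at 0.02 s gating on a luminometer. Rate taken as peak intensity; Km from least-squares Michaelis–Menten fit.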

Psag (wt) [8] = system: Psag (wt)
[9] = read-out: Km (ATP μM), 50 mM Tris-HCl pH 8.0, 1 mM luciferin
[10] = read-out: Km (luciferin μM), 50 mM Tris-HCl pH 8.0, 2 mM ATP

SMILES | Km (Sfla (wt) [1]; [9]) [µM] | Km (Sfla (wt) [2]; [9]) [µM] | Km (Dkum (wt) [3]; [9]) [µM] | Km (Dkum (wt) [4]; [9]) [µM] | Km (Pmat (wt) [5]; [9]) [µM] | Km (Psag (wt) [6]; [9]) [µM] | Km (Pmat (wt) [7]; [9]) [µM] | Km (MALuci2 (wt); [9]) [µM] | Km (Psag (wt) [8]; [9]) [µM] | Km (Sfla (wt) [1]; [10]) [µM] | Km (Sfla (wt) [2]; [10]) [µM] | Km (Dkum (wt) [3]; [10]) [µM] | Km (Dkum (wt) [4]; [10]) [µM] | Km (Pmat (wt) [5]; [10]) [µM] | Km (Psag (wt) [6]; [10]) [µM] | Km (Pmat (wt) [7]; [10]) [µM] | Km (MALuci2 (wt); [10]) [µM] | Km (Psag (wt) [8]; [10]) [µM]
Nc1ncnc2c1ncn2[C@@H]1O[C@H](COP(=O)(O)OP(=O)(O)OP(=O)(O)O)[C@@H](O)[C@H]1O [ATP] | 9 | 21.5 | 26.8 | 127 | 104 | 194 | 98.1 | 188 | 282 | – | – | – | – | – | – | – | – | –
O=C(O)[C@H]1CSC(c2nc3ccc(O)cc3s2)=N1 [D-luciferin] | – | – | – | – | – | – | – | – | – | 6.6 | 16.6 | 19.4 | 60.1 | 14.2 | 4.9 | 62.2 | 4.25 | 222
